Screens as filed in PubChem.
FAK blocker – FAK kinase inhibitors, primary screen, biochemical; Focal adhesion kinase 1 (Homo sapiens), Q05397; biochemical FAK kinase activity assay; inhibition, %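 (tested at 7 µM)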; 97,000 compounds, 0.84% hits; in the data active means inhibition above about 19%
ERa SRC1 pot – enhancers of ERα–SRC-1 coactivator binding, primary screen, biochemical, TR-FRET, ERα LBD, low estradiol. Estrogen receptor (Homo sapiens), P03372. TR-FRET ERalpha-LBD/SRC-Cy5 coactivator binding, 2 h; 100 = basal binding, no effect. coactivator binding (% of control), % at 25.6 µM. 86,000 compounds, 1.3% hits; in the data active means activity above about 200%;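 further: binding measured in presence of low estradiol as agonist stimulus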
ERa SRC1 inh – ERα–SRC-1 coactivator interaction inhibitors, primary screen, biochemical, TR-FRET, ERα LBD, estradiol-bound. inhibition, % at 25.6 µM. Estrogen receptor (Homo sapiens), P03372. TR-FRET ER-alpha LBD / SRC-1 peptide. 86,000 compounds, 1.7% hits; in the data active means inhibition above about 50%
Smad3 inh – Smad3/FoxH1 peptide binding inhibitors, primary screen, biochemical, TR-FRET. Mothers against decapentaplegic homolog 3 (Homo sapiens), P84022. inhibition, % at 25 µM. AID 630, 2007. 88,000 compounds, 0.29% hits. TR-FRET Smad3/Dy647-FoxH1 peptide binding, europium anti-His;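 active means compounds that reduce the energy-transfer binding signal between the protein and its labelled peptide by more than half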
Target sequence (P84022 whole entry, looked up): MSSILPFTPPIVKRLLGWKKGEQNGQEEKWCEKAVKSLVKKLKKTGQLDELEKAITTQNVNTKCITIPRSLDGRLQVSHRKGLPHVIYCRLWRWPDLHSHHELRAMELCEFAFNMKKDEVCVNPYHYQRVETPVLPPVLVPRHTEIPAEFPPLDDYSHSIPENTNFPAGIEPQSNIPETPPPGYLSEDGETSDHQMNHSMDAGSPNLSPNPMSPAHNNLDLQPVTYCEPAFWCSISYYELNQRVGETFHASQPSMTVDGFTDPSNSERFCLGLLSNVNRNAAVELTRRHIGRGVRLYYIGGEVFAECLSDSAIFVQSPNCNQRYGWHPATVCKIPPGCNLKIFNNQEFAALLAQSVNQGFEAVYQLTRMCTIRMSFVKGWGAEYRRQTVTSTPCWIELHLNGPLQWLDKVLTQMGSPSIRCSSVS
Rev-RRE block – HIV-1 Rev-RRE binding inhibitors, primary screen, biochemical, FRET, protein-RNA interaction | P05866 | Rev peptide-RRE RNA binding | inhibition, % at 8 µM | 97,000 compounds, 0.79% hits;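 active means inhibition above the screen-wide mean plus 3 SD, cut at about 35% in these data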
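assay system = Cy5-tagged RRE RNA duplex with fluorescein-tagged Rev peptide | incubation = 5 + 15 min at 25 °C | also added = labelled Rev peptide | measure = % inhibition of FRET ratio versus controls | benchmarks = DMSO wells as 0% and neomycin B wells as 100% inhibition | measured by = FRET fluorescence readout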
ERb coact inh – inhibitors of ERβ-SRC1 coactivator interaction, primary screen, biochemical, TR-FRET, ERβ LBD, SRC-1 peptide | Estrogen receptor beta (Homo sapiens), Q92731 | TR-FRET ER-beta LBD / SRC1-Cy5 peptide binding; receptor agonist-loaded with 1 µM estradiol | inhibition, % at 25.6 µM | 86,000 compounds, 1.3% hits;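 active means compounds whose percent inhibition of the receptor-coactivator binding signal exceeds about 50% in the single-dose screen, limit read from the data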
A number is an active result; [ ] = dose if it differs, or a comment. Sampled rows, rich in hits. Any-hit rate of the full collection: about 4%.

`CN1C(=O)CSc2ccc(NC(=O)N3CCC(N4CCCCC4)CC3)cc21` gave FAK blocker inactive, ERa SRC1 pot inactive, ERa SRC1 inh 58, Smad3 inh inactive, Rev-RRE block inactive and ERb coact inh 51.
For CC1=CC2=C(OC1N(C)C)c1cccc3cccc(c13)C2=O (stereo not given) the results were FAK blocker inactive, ERa SRC1 pot inactive, ERa SRC1 inh inactive, Smad3 inh inactive, Rev-RRE block 48.2 and ERb coact inh inactive.
`CC1(C)N=C(N)N=C(N)N1c1cccc(CSc2ccccc2)c1` gave Smad3 inh inactive.
For COc1ccc(C2Nc3ccccc3C(=O)N2O)cc1OC (stereo not given) the results were FAK blocker inactive, ERa SRC1 pot inactive, ERa SRC1 inh inactive, Smad3 inh inactive, Rev-RRE block inactive and ERb coact inh inactive.
COc1ccc(/C=C/c2ccncc2)c2ccccc12 was read as FAK blocker inactive, ERa SRC1 pot inactive, ERa SRC1 inh inactive, Smad3 inh inactive, Rev-RRE block 141[fluorescence artefact?] and ERb coact inh inactive.
Screening Cc1ccc2cc3cc(C(=O)NCCCN4CCc5ccccc5C4)oc3nc2c1 returned FAK blocker inactive, ERa SRC1 pot inactive, ERa SRC1 inh inactive, Smad3 inh inactive, Rev-RRE block inactive and ERb coact inh inactive.
Screening Cc1nc(CN2CCCCC2)c(O)c(=O)[nH]1 returned Smad3 inh inactive.
For CCC(=O)Nc1nnc(SCC(=O)N2c3ccccc3CC2C)s1 (stereo not given) the results were FAK blocker inactive, ERa SRC1 pot inactive, ERa SRC1 inh inactive, Smad3 inh inactive, Rev-RRE block inactive and ERb coact inh inactive.
CC(=O)c1c(C(C)=O)c(C)n(-c2ccc(C(=O)O)cc2)c1C was read as FAK blocker inactive, ERa SRC1 pot inactive, ERa SRC1 inh inactive, Smad3 inh inactive, Rev-RRE block inactive and ERb coact inh inactive.
Screening Cc1ccc(NC2=C/C(=N\S(=O)(=O)c3cccs3)c3ccccc3C2=O)c(C)c1 returned FAK blocker 40.8, ERa SRC1 pot inactive, ERa SRC1 inh inactive, Smad3 inh inactive, Rev-RRE block inactive and ERb coact inh inactive.
For COc1ccc(C(=O)Nc2ccccc2C(=O)NC(C(=O)NCc2ccco2)C(C)C)cc1 (stereo not given) the results were FAK blocker inactive, ERa SRC1 pot 241.8[fluorescence artefact?], ERa SRC1 inh inactive, Smad3 inh inactive, Rev-RRE block inactive and ERb coact inh inactive.
Screening COc1ccc(NC(=O)Cn2nnc(-c3ccccc3NC(=O)c3ccco3)n2)cc1 returned FAK blocker inactive, ERa SRC1 pot inactive, ERa SRC1 inh inactive, Smad3 inh inactive, Rev-RRE block inactive and ERb coact inh 51.9[fluorescence artefact?].
CN(C)c1ccc(C=C2C(=O)OC(C)(C(C)(C)C)OC2=O)cc1 (stereo not given) was read as FAK blocker inactive and Rev-RRE block 63.
`CCOc1cc(/C=C2\C(=O)N(c3nc(-c4ccc(Br)cc4)cs3)N=C2c2ccccc2)ccc1O` gave FAK blocker inactive, ERa SRC1 pot inactive, ERa SRC1 inh inactive, Smad3 inh inactive, Rev-RRE block 58 and ERb coact inh inactive.
O=C(COC(=O)c1ccc(S(=O)(=O)N2CCOCC2)cc1)Nc1nc(-c2ccccc2)cs1 was read as FAK blocker inactive, ERa SRC1 pot inactive, ERa SRC1 inh inactive, Smad3 inh inactive, Rev-RRE block inactive and ERb coact inh inactive.
`Cc1nnc(NC(=O)c2cccc(S(=O)(=O)N3CCc4ccccc43)c2)s1` gave FAK blocker inactive and Rev-RRE block inactive.
`NS(=O)(=O)c1ccc(N=Nc2ncccc2O)cc1` gave Smad3 inh inactive.
O=c1c2c3nc4ccccc4nc3n(CC3CCCO3)c2ncn1CCc1ccccc1 (stereo not given) was read as ERa SRC1 pot inactive, ERa SRC1 inh inactive, Smad3 inh inactive and ERb coact inh inactive.
